Screening results (PubChem BioAssay)
Rows were chosen to be rich in hits. Some 2.5% of all compounds tested hit in one or more screens of this group.
Efflux pump mplx – inhibitors of Candida antifungal efflux pumps expressed in yeast. S. cerevisiae Candida pump triplex, Nile Red efflux. inhibition, % at 10 µM. actives 0.44% (n = 330,000). AID 485275;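 active = plate passing quality check with inhibition over a set limit, or well fluorescence over plate mean plus 4 SD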;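 also: Nile Red retained in pooled yeast measured as flow cytometry median fluorescence; 0% = buffer negative control and 100% = Enniatin B positive control; higher means more Nile Red kept so more efflux inhibition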
MEKK3 PB1 HTS – modulators (inhibitors or enhancers) of MEK5 binding to human MEKK3 PB1 domain; actives 1.4% (n = 290,000); binding response (% of control), % at 10 µM; bead-based flow cytometry, Alexa488-MEK5 binding to MEKK3; actives lie on both sides; 0 = blocked by unlabeled MEK5, 100 = vehicle; Q99759;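 active = binding response more than 3 SD above or below the average of its plate-row segment, actives on both sides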;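 also: Alexa488 bead fluorescence after subtracting the streptavidin-only scavenger bead signal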
MEKK2wt PB1 HTS – raises or lowers MEK5 binding to wildtype human MEKK2 PB1 domain; Q9Y2U5; bead flow cytometry, Alexa488-MEK5 binding to MEKK2 WT; actives lie on both sides; binding response (% of control), % at 10 µM; actives 1.1% (n = 290,000); AID 1531; in the data active = binding response below about 67% or above about 130%
MEKK2 mut-MEK5 – signal of MEK5 binding to mutant human MEKK2 PB1 domain. actives 0.35% (n = 290,000). bead flow cytometry, Alexa488-MEK5 binding to MEKK2 mutant. percent response, % at 10 µM; in the data active = percent response above about 24%, passing the limit was not always enough
ABCB1 inh – human ABCB1 inhibition, ABCG2 as counter-screen; P08183; CCRF-Adr cells, JC-1 efflux, flow cytometry; inhibition, % at 6.6 µM; actives 0.067% (n = 190,000); AID 1326; in the data active = inhibition above about 40%;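 also: 0% = vehicle and 100% = reference inhibitor; higher value means more JC-1 retained so stronger ABCB1 efflux block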
Target sequence (P08183 whole entry, looked up): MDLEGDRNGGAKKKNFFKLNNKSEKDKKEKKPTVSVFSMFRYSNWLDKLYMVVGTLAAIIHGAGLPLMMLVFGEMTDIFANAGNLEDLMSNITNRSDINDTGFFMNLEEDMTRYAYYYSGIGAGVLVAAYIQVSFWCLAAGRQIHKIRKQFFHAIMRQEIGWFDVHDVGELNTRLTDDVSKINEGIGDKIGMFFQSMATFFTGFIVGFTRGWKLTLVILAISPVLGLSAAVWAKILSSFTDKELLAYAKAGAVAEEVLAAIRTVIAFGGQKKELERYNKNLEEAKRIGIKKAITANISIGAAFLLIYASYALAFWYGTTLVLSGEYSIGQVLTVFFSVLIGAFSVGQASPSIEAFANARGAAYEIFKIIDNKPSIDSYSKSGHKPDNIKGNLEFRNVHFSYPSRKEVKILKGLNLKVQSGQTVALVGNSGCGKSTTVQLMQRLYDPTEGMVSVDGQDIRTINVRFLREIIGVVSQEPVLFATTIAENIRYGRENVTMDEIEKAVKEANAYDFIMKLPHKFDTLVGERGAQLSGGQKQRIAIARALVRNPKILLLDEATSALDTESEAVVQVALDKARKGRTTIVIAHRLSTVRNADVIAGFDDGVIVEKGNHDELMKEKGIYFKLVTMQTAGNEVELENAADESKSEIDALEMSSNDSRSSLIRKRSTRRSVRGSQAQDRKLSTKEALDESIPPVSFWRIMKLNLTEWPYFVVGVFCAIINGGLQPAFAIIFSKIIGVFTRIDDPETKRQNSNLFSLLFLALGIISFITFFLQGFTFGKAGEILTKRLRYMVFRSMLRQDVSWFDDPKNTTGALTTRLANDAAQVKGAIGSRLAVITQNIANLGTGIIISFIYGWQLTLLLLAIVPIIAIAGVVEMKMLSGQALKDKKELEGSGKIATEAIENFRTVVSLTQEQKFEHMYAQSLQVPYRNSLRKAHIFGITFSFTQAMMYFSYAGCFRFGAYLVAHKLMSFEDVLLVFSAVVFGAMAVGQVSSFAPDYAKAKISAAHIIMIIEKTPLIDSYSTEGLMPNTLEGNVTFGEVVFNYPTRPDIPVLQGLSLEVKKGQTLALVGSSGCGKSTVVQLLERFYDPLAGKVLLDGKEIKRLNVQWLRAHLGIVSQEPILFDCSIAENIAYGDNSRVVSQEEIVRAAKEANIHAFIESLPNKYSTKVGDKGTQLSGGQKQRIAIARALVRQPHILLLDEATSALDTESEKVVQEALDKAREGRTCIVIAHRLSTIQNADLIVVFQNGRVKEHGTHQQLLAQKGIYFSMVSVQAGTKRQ
ABCG2 inh – human ABCG2 inhibition, ABCB1 as counter-screen. actives 0.1% (n = 190,000). Q9UNQ0. inhibition, % at 6.6 µM. IgMXP3 cells, JC-1 efflux, flow cytometry;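 active = inhibition above 80%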;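 also: 0% = DMSO and 100% = nicardipine control wells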
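Test system: IgMXP3 (ABCG2) plus far-red-tagged CCRF-Adr (ABCB1) cells / Amount: 3 million cells/mL in well / Reagent: JC-1 transporter substrate / Timing: 10 min compound exposure, 25 °C / Signal: flow cytometry, 530 nm JC-1 signal / Read-out: percent efflux inhibition, scaled nicardipine 100% to DMSO 0% / Benchmarks: nicardipine as high control, DMSO as low control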
MEKK2wt confirm – raises or lowers MEK5 binding to wildtype human MEKK2, retest; shares compounds with MEKK3 PB1 HTS; binding response (% of control), % at 10 µM; bead flow cytometry, Alexa488-MEK5 binding to MEKK2 WT; actives lie on both sides; actives 2.4% (n = 5,900); AID 1892; in the data active = binding response below about 16% or above about 210%; inactive = in between
MEKK2mut-MEK5 – signal of MEK5 binding to mutant human MEKK2, retest. shares compounds with MEKK3 PB1 HTS. AID 1893. percent response, % at 10 µM. actives 2% (n = 5,900). bead flow cytometry, Alexa488-MEK5 binding to MEKK2 mutant; in the data active = percent response mostly above about 71%, no sharp cut-off; inactive = mostly below about 38%;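 also: higher means compound restores mutant binding toward wildtype level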
MEKK3-MEK5 inh – confirmation of inhibitors of MEK5 binding to human MEKK3; shares compounds with MEKK3 PB1 HTS; bead flow cytometry, Alexa488-MEK5 binding to MEKK3; stronger effect = lower value; binding response (% of control), % at 10 µM; actives 1.8% (n = 5,900); AID 1894;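 active = binding response below 72% of control, or above a set upper limit, though filed actives all read lower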;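 also: 100% = DMSO only wells and 0% = binding blocked by excess unlabeled MEK5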
Active calls of the source: *; . = not tested or not shown; [ ] = dose if it differs, or a comment.

SMILES	Efflux pump mplx	MEKK3 PB1 HTS	MEKK2wt PB1 HTS	MEKK2 mut-MEK5	ABCB1 inh	ABCG2 inh	MEKK2wt confirm	MEKK2mut-MEK5	MEKK3-MEK5 inh
Cc1nc(NC(=O)Nc2ccc(Cl)cc2)sc1C	-0.1	103.0	106.0	7.0	-0.2	6.6	.	.	.
CC1CCN(CCCNC(=O)c2ccc(CS(=O)(=O)Cc3ccccc3F)o2)CC1	.	107.0	104.0	11.0	0.5	1.2	.	.	.
Cc1ccc2c(c1)[nH]c1c(N3CCN(Cc4ccccc4)CC3)ncnc12	0.1	109.0	158.0*	18.0	4.5	12.8	119.0	13.0	106.0
CCOP(=O)(OCC)c1nc(-c2ccc(Cl)cc2Cl)oc1N1CCCCC1	0.3	39.0*[inhibitor]	49.0	-15.0	0.4	1.1	99.0	-3.0	103.0
Cc1cccc(C)c1NC(=O)Cn1nc(-c2ccc(Cl)s2)ccc1=O	-0.1	103.0	97.0	0.0	.	.	.	.	.
CCCCN1CCc2c1nc1ccc(Br)cc1c2N	-0.1	106.0	147.0*	17.0	0.6	61.0	148.0	27.0	110.0
CC(C)c1cc(C(=O)Nc2cc(Cl)ccc2O)no1	0.2	8.0*[inhibitor]	13.0*[inhibitor]	-28.0	0.5	4.3	105.0	5.0	110.0
CCOc1cc(C2NN=C(c3ccccc3)S2)ccc1OCc1ccc(F)cc1 (centres undefined)	0.3	0.0*[inhibitor]	0.0*[inhibitor]	-16.0	0.1	19.6	97.0	-7.0	95.0
COC(=O)C1=NN(c2ccc(Cl)cc2)C2C(=O)N(c3ccccc3OC)C(=O)C12 (centres undefined)	0.1	143.0*	101.0	-1.0	2.8	10.7	104.0	-2.0	107.0
COc1ccc(NC(=O)CC2CCCC2)cc1S(=O)(=O)N1CCCCC1	0.1	93.0	97.0	-2.0	-0.2	2.2	.	.	.
O=C(NCc1cccs1)c1cc2c(s1)CS(=O)(=O)C2	0.1	97.0	94.0	2.0	0.8	14.3	.	.	.
Cc1ccc(S(=O)(=O)NCCC(=O)N2CCC(Cc3ccccc3)CC2)cc1	0.0	.	.	.	.	.	.	.	.
Cc1ccc(C(=O)NCC(=O)OCC(=O)c2ccc(Br)s2)cc1	0.1	.	.	.	.	.	.	.	.
CCCn1nnc(NC(=O)c2cccc(Cl)c2)n1	0.1	110.0	104.0	5.0	0.4	6.7	.	.	.
COc1ccc(C(=O)C2CCCN(C(=O)c3cc(C)nc(C)n3)C2)cc1OC (centres undefined)	-0.2	129.0*	112.0	1.0	0.5	0.9	100.0	1.0	102.0
Cc1cccc(NC(=O)CCN2CCCC(C)C2)c1 (centres undefined)	0.0	106.0	103.0	5.0	.	.	.	.	.
COCCCN(C(=O)c1ccccc1)c1nc(-c2ccc(OC)cc2)cs1	-0.3	105.0	104.0	0.0	.	.	.	.	.
COc1ccccc1NC(=O)CCn1c(=O)c2cccn2c2ccccc21	0.0	102.0	106.0	3.0	.	.	.	.	.
O=C(NCCS(=O)(=O)c1ccc(Br)cc1)c1ccc(Cl)cc1Cl	0.1	104.0	106.0	4.0	.	.	.	.	.
Nc1ccc(C(=O)OCC(=O)N2c3ccccc3Sc3ccccc32)cc1[N+](=O)[O-]	-0.1	104.0	101.0	-1.0	-2.0	-7.8	.	.	.
Cc1c(CCOC(=O)C23CC4(C)CC(C)(CC(C)(C4)C2)C3)sc[n+]1CC(=O)c1ccccc1	0.0	98.0	158.0*	23.0	1.0	6.3	154.0	17.0	106.0
N#C/C(=C\c1cccs1)C(=O)NCc1ccco1	0.1	96.0	98.0	0.0	0.2	4.4	.	.	.
CCCC1Cc2c(sc(NC(=S)NC(=O)c3ccccc3)c2C#N)CO1 (centres undefined)	-0.2	134.0*	105.0	0.0	0.0	2.2	97.0	-3.0	93.0
COc1ccc(CNc2ccc(C)c(C)c2)cc1	0.0	96.0	99.0	-4.0	0.7	1.2	.	.	.
COC(=O)c1ccc(N2Cc3ccccc3/C2=N\C(=O)Nc2ccccc2)cc1	-0.1	137.0*	104.0	0.0	1.2	3.4	101.0	6.0	105.0
SMILES	Efflux pump mplx	MEKK3 PB1 HTS	MEKK2wt PB1 HTS	MEKK2 mut-MEK5	ABCB1 inh	ABCG2 inh	MEKK2wt confirm	MEKK2mut-MEK5	MEKK3-MEK5 inh
COc1cccc(CNC(=O)CN2C(=O)CSc3ccc(S(=O)(=O)N4CCCC4)cc32)c1	-0.2	94.0	92.0	-2.0	1.3	2.1	.	.	.
C=C1CCN(C(C)C(=O)O)S(=O)(=O)c2ccccc21 (centres undefined)	-0.1	92.0	94.0	-3.0	.	.	.	.	.
C#CCOCCOCCOCCNc1nc(N2CCN(C(=O)[C@H]([C@@H](C)CC)n3cc([C@@H](N)Cc4ccc(O)cc4)nn3)CC2)nc(N2CCN(C(=O)[C@H]([C@@H](C)CC)n3cc([C@@H](N)Cc4ccc(O)cc4)nn3)CC2)n1	0.1	108.0	151.0*	31.0	0.1	0.9	136.0	15.0	104.0
O=C(/C=C/c1cccc([N+](=O)[O-])c1)NCCSCc1ccc(Cl)cc1	-0.3	144.0*	109.0	0.0	1.2	35.2	96.0	-4.0	105.0
CC(=O)Nc1ccccc1NC(=O)c1cccc2ccccc12	-0.1	80.0	85.0	-2.0	0.2	0.5	.	.	.
Nc1ccc2nc(Cc3ccccc3)[nH]c2c1	0.1	41.0*[inhibitor]	47.0*[inhibitor]	-12.0	.	.	105.0	8.0	104.0
COc1ccccc1C(=O)N/C(=C\c1ccc(Br)cc1)C(=O)NCCO	0.2	129.0*	126.0	6.0	0.5	3.3	106.0	9.0	106.0
COc1ccc(CCN2CC(C(=O)NCCc3ccccc3C)CCC2=O)cc1 (centres undefined)	0.1	102.0	104.0	2.0	.	.	.	.	.
CN(C)S(=O)(=O)NCCNC(=O)c1cc(OCC(F)(F)F)ccc1OCC(F)(F)F	0.1	86.0	100.0	-1.0	0.7	6.2	.	.	.
CCc1ccc(Nc2n[n+](-c3ccccc3)c(-c3ccc(N(CC)CC)cc3)s2)cc1	2.1	101.0	65.0*	277.0*	.	.	164.0	50.0	94.0
Cc1[nH]nc(SCC(=O)NCc2ccc(F)cc2)c1[N+](=O)[O-]	0.1	131.0*	103.0	-1.0	0.8	34.9	104.0	2.0	101.0
C[n+]1ccc(/C=C/c2c[nH]c3ccc(F)cc23)cc1	4.2	100.0	106.0	-4.0	.	.	.	.	.
O=C(CCCN1C(=O)c2ccccc2C1=O)NCc1ccc(F)cc1	0.0	115.0	117.0	33.0*	.	.	91.0	-7.0	90.0
